Series [1] deals with FGFR1 kinase (Homo sapiens, UniProt P11362). The series can be described thus: ELISA kinase assay FGFR1. The series is classed as biochemical. (An ELISA detects its analyte on a solid surface through an enzyme-linked reagent.)
The target in series [2] is CYP3A4 (Homo sapiens, UniProt P08684). The series can be described thus: CYPs direct inhibition CYP3A4. The series is classed as in vitro ADME. To be noted: liver microsomes, pH 7.4.
Series [3] has as its system CYPs. The series can be described thus: CYP time-dependent inhibition. The series is classed as in vitro ADME, human. Conditions: kobs lower than 200 (10^-4/min) considered no TDI inhibition.
A short description of series [4]: In vitro metabolic stability, human liver microsomal intrinsic clearance. To be noted: liver microsomes, pH 7.4. It is filed as in vitro ADME. A digest of the protocol: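 Human liver microsomes (0.5 mg/mL) were preincubated 5 min at 37 °C with 1 μmol/L test compound in 0.1 mol/L phosphate buffer pH 7.4 with EDTA and MgCl2. NADPH started the reaction. Samples taken at 0, 5, 10 and 30 min at 37 °C were quenched with equal-volume cold acetonitrile and centrifuged. Remaining parent compound was quantified by LC–MS/MS.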
(Liver microsomes are a subcellular fraction often used to study metabolism.)

Each structure is given as a SMILES string.

Chain of FGFR1 kinase (P11362 22-822): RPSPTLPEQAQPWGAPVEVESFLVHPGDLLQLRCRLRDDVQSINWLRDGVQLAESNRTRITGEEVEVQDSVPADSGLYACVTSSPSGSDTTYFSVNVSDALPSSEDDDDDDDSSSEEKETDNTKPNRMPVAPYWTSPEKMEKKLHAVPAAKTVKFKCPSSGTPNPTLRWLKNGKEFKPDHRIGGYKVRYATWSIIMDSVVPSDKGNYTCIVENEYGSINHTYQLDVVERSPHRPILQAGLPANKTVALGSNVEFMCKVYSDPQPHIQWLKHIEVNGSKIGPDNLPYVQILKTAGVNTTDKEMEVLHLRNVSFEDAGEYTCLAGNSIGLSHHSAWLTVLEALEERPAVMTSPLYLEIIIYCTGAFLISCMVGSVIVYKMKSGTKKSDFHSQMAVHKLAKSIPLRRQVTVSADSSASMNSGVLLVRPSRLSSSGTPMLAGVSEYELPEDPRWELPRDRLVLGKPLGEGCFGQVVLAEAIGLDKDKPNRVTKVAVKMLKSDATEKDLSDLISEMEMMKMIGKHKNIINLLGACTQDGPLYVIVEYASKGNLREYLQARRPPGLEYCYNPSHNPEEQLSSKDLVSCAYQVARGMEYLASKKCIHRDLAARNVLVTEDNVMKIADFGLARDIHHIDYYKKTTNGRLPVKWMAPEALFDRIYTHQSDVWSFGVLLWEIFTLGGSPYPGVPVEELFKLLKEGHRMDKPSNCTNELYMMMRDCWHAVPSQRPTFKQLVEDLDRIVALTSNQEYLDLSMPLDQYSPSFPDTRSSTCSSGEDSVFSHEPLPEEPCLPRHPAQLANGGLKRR
Chain of CYP3A4 (P08684 whole entry): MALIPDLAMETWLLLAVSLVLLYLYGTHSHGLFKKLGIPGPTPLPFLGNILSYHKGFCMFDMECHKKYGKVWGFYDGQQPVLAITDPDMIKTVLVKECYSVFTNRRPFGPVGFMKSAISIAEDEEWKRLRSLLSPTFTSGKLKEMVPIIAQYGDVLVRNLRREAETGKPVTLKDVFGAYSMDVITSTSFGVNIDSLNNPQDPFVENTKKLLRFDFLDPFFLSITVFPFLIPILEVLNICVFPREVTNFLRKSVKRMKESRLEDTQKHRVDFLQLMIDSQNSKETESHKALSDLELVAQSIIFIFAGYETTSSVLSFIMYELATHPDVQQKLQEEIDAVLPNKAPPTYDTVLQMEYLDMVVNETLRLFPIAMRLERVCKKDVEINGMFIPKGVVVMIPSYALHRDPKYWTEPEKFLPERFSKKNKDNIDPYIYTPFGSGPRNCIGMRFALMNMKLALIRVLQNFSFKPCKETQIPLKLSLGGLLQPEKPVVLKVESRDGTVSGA

In the case of `CCOc1cccc(CCc2cnc3ccn(S(=O)(=O)c4cn(C)cn4)c3n2)c1` [Compound 30, 3-(3-Ethoxyphenethyl)-5-((1-methyl-1H-imidazol-4-yl)sulfonyl)-5H-pyrrolo[2,3-b]pyrazine], the “FGFR1 enzymatic inhibitory activity (in words)” value in series [1] is on record as “decreased dramatically”. For the molecule `COc1cc(OC)c(Cl)c(CCc2cnc3ccn(S(=O)(=O)c4ccccc4)c3n2)c1Cl` [Compound 7, 3-(2,6-Dichloro-3,5-dimethoxyphenethyl)-5-(phenylsulfonyl)-5H-pyrrolo[2,3-b]pyrazine], the IC50 (commonly the point on the concentration scale where inhibition reaches its midpoint) in series [1] amounted to 14 nM.

As for `COc1cc(OC)c(F)c(/C=C/c2cnc3ccn(S(=O)(=O)c4cn(C)cn4)c3n2)c1F` [Compound 34, (E)-3-(2,6-Difluoro-3,5-dimethoxystyryl)-5-((1-methyl-1H-imidazol-4-yl)sulfonyl)-5H-pyrrolo[2,3-b]pyrazine], in series [1], the “FGFR1 enzymatic inhibitory activity (in words)” value is “equipotent enzymatic activity as compound 32”. `COc1cc(OC)c(Cl)c(CCc2cnc3ccn(S(=O)(=O)c4c[nH]cn4)c3n2)c1Cl` [Compound 29]: the inhibition (in general, the drop in the measured response relative to a control, in per cent) at 20 min, 10 μmol/L in series [2] was 90%. Besides, the “TDI (time-dependent inhibition), CYPs affected” value in series [3] is on record as “No inhibition”. Further, in series [4], the microsomal CLint (as a rule, a measure of how fast metabolising enzymes remove a compound, apart from limits set by blood flow) at 1 μmol/L stood at 50 µL/min/mg. Further, the “FGFR1 enzymatic inhibitory activity (in words)” value in series [1] was “picomolar range”.

In the case of `COc1cc(CCc2cnc3ccn(S(=O)(=O)c4ccccc4)c3n2)cc(OC)c1` [Compound 5, 3-(3,5-Dimethoxyphenethyl)-5-(phenylsulfonyl)-5H-pyrrolo[2,3-b]pyrazine], the FGFR1 inhibition ratio result in series [1] (at 0.1 μmol/L) is “about 75%”. For the molecule `COc1cc(CCc2cnc3ccn(S(=O)(=O)c4cn(C)cn4)c3n2)c(F)c(OC)c1` [Compound 32, 3-(2-Fluoro-3,5-dimethoxyphenethyl)-5-((1-methyl-1H-imidazol-4-yl)sulfonyl)-5H-pyrrolo[2,3-b]pyrazine], the IC50 in series [1] came to 0.4 nM. For `COc1cc(CCc2cnc3ccn(S(=O)(=O)c4cn(CCF)cn4)c3n2)c(F)c(OC)c1` [Compound 33, 3-(2-Fluoro-3,5-dimethoxyphenethyl)-5-((1-(2-fluoroethyl)-1H-imidazol-4-yl)sulfonyl)-5H-pyrrolo[2,3-b]pyrazine], in series [1], the “FGFR1 enzymatic inhibitory activity (in words)” value was “equipotent enzymatic activity as compound 32”. In turn, `COc1cc(CCc2cnc3ccn(S(=O)(=O)c4cn(C)cn4)c3n2)cc(OC)c1` [Compound 20] returned an inhibition at 20 min, 10 μmol/L in series [2] of 88%. Also, in series [4], the intrinsic metabolic clearance (microsomal CLint) at 1 μmol/L worked out at 212 µL/min/mg. Besides, the “FGFR1 enzymatic inhibitory activity (in words)” value in series [1] is on record as “single digit nanomolar activity”.

With `COc1cc(CCc2cnc3ccn(S(=O)(=O)c4c[nH]cn4)c3n2)cc(OC)c1` [Compound 12, 5-((1H-Imidazol-4-yl)sulfonyl)-3-(3,5-dimethoxyphenethyl)-5H-pyrrolo[2,3-b]pyrazine], the inhibition at 20 min, 10 μmol/L in series [2] was 96%. The “TDI (time-dependent inhibition), CYPs affected” value in series [3] is given as “No inhibition”. The molecule further registered a microsomal CLint at 1 μmol/L in series [4] of 38 µL/min/mg.

The values above are taken from paper PMC6437634 (Acta Pharmaceutica Sinica. B, 2018).
